Laboratory results as given in PubChem BioAssay.
Records with an inconclusive call do not appear.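 Rule for the calls, unless noted: active = RAM network inhibition above 8.4% in each of two replicates, 3 SD over the compound average; inconclusive = above 8.4% inhibition in only one replicate; inactive = 8.4% inhibition or less in each replicate.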

Experiments:
[1] = OD615 S. cerevisiae growth inhibition, permissive medium, pilot counter-assay, permissive growth control for S. cerevisiae lifespan shortening project (AID 705;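 active = growth inhibition above 25% in both replicates, a cutoff set 3 SD above the mean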); conditions: OD615, 24 h, at 10 µM, stronger effect = higher value
Method in brief: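 System: S. cerevisiae with engineered DeaD lifespan system. Medium: SC raffinose/galactose permissive medium. Doses: single compound dose of 10 µM, 0.25% DMSO final. Schedule: 24 h exposure, 30 °C. Measured by: OD615 turbidity read. Read-out: growth inhibition.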

[2] = Restrictive medium S. cerevisiae growth inhibition, OD615, pilot screen of yeast lifespan reduction project, restrictive growth control (AID 706;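 active = growth inhibition above a set limit, 3 SD over mean compound inhibition, in both replicates, cut at about 43% in these data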;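 note: modified DeaD lifespan yeast strain shifted to restrictive glucose medium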); conditions: OD615, 48 h, at 10 µM, stronger effect = higher value
Method in brief: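 Assay system – genetically modified Saccharomyces cerevisiae, DeaD replicative lifespan assay strain · Medium – CSMM-D glucose medium · Doses – 10 µM compound, 0.25% DMSO · Times – 4 h pre-incubation, 48 h exposure at 30 °C · Signal – optical density at 615 nm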

[3] = viability gain of MRP-1-high H69AR cells under doxorubicin, pilot screen, MRP-1 activator project, CellTiter-Glo, duplicate (AID 807;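 active = viability increase at or above a cutoff of the median across tested compounds plus 3 SD, cut at about 8.5% in these data, passing the limit was not always enough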;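 note: compound pretreatment 18-22 h then 72 h combined with doxorubicin; 0% = doxorubicin alone and 100% = vehicle without doxorubicin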); conditions: H69AR viability with doxorubicin, CellTiter-Glo luminescence; at 10 µM; stronger effect = higher value
[4] = growth suppression of beta-catenin knockout HCT116, pilot screen, human colon tumor cells (AID 823;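 active = cell viability at or below a set limit in both duplicate runs, the limit being the all-compound median minus 4 SD, cut at about 23% in these data, passing the limit was not always enough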;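 note: 0% = wells killed by 20 µM Hyamine and 100% = untreated DMSO cell wells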); conditions: CellTiter-Glo, 60 h, at 10 µM, stronger effect = lower value
[5] = growth suppression of PTEN-deleted HCT116, pilot screen, cell-based, HCT116 clonal line, CellTiter-Glo (AID 824;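 active = viability at or below 27.92% in each of two runs, the all-compound median minus 4 SD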;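 note: 0% = 20 µM Hyamine control and 100% = vehicle cell control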); conditions: 60 h, at 10 µM, stronger effect = lower value
[6] = inhibitors of the yeast RAM network, pilot screen, dse1pr::URA3 reporter, 5-FOA selection (AID 869;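 active = inhibition over a set limit, the all-compound mean plus 3 SD, in both replicate runs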;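 note: 0% = DMSO wells with no growth and 100% = 10 µM 1-NA-PP1 with full growth; RAM network block rescues cells from 5-FOA so hits raise OD615 growth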); conditions: S. cerevisiae dse1pr::URA3 5-FOA growth, OD615, 2 d; at 10 µM; stronger effect = higher value; strain carries analog-sensitive mutant Cbk1 kinase
[7] = RAM signaling pathway blockade in yeast – S. cerevisiae, Pdr1DBD-CYC8 efflux-inhibited sensitized strain, primary screen (AID 1298);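 note: 0% = DMSO untreated cells without growth and 100% = 10 µM 1-NA-PP1 full growth; higher means more yeast growth rescued from 5-FOA killing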; conditions: S. cerevisiae cbk1-as DSE1-URA3 strain, 5-FOA growth OD615, 2 d; at 50 µM; stronger effect = higher value

CSc1cccc(NC(=O)CN2C(=O)c3ccccc3S2(=O)=O)c1
inactive: growth inhibition [1] -2.94% | growth inhibition [2] 3.68% | viability increase [3] -0.41% | viability [4] 106% | viability [5] 101% | inhibition [6] 0.095% | RAM network inhibition [7] 0.05%

O=C(NCC1OCCc2ccccc21)c1ccco1 (configuration not stated)
inactive: growth inhibition [1] -13.7% | growth inhibition [2] -8.18% | viability increase [3] -3.72% | viability [4] 94.5% | viability [5] 96.5% | inhibition [6] 1.16% | RAM network inhibition [7] 6.11%

CS(=O)(=O)NCCCc1ccccc1
inactive: growth inhibition [1] -3.13% | growth inhibition [2] 9.6% | viability increase [3] -1.36% | viability [4] 96.6% | viability [5] 94.5% | inhibition [6] 0.325% | RAM network inhibition [7] -0.88%

CC(=O)c1cccc(NC(=O)Cn2cc3c(n2)CCCC3)c1
inactive: growth inhibition [1] -3.74% | growth inhibition [2] -0.095% | viability increase [3] -3.04% | viability [4] 97.5% | viability [5] 96.7% | inhibition [6] 0.1% | RAM network inhibition [7] 2.14%

CCOC(=O)CSc1nc2ccccc2c(=O)[nH]1
inactive: growth inhibition [1] -13.4% | growth inhibition [2] -17.3% | viability increase [3] -0.36% | viability [4] 105% | viability [5] 100% | inhibition [6] 1.74% | RAM network inhibition [7] 3.03%

O=C(c1cc(-c2ccc(Cl)c(Cl)c2)on1)N1CCCC1
inactive: growth inhibition [1] -5.55% | growth inhibition [2] 0.315% | viability increase [3] 4.2% | viability [4] 111% | viability [5] 102% | inhibition [6] 1.99% | RAM network inhibition [7] 1.27%

COc1ccc(CNC(=O)CN(c2cc(C)cc(C)c2)S(=O)(=O)c2c(C)noc2C)cc1
inactive: growth inhibition [1] -24.7% | growth inhibition [2] -27.1% | viability increase [3] -4.08% | viability [4] 97.1% | viability [5] 89.2% | inhibition [6] 1.92% | RAM network inhibition [7] 3.21%

COCc1nnc(SCC(=O)Nc2cccc(Cl)c2C)n1-c1ccccc1
inactive: growth inhibition [1] -5.62% | growth inhibition [2] -13% | viability increase [3] -0.41% | viability [4] 107% | viability [5] 93.3% | inhibition [6] 0.57% | RAM network inhibition [7] 3.49%

C=CCn1c(C(C)NC(=O)COC)nc2ccccc21 (configuration not stated)
inactive: growth inhibition [1] -2.42% | growth inhibition [2] -4.71% | viability increase [3] -2.08% | viability [4] 98.7% | viability [5] 96.2% | inhibition [6] 0.935% | RAM network inhibition [7] 3.54%

COc1ccc(CC(=O)Nc2c3c(nn2C(C)(C)C)CS(=O)C3)cc1 (configuration not stated)
inactive: growth inhibition [1] -13.6% | growth inhibition [2] -4.57% | viability increase [3] -0.14% | viability [4] 109% | viability [5] 101% | inhibition [6] 1.24% | RAM network inhibition [7] 0.63%

O=C(NCC1(c2ccccc2)CCOCC1)c1ccc(Br)o1
inactive: growth inhibition [1] -2.18% | growth inhibition [2] -3.91% | viability increase [3] 2.31% | viability [4] 93% | viability [5] 92.3% | inhibition [6] 0.365% | RAM network inhibition [7] 2.97%

O=C(C1CC1)N1CCc2cc(Br)cc(S(=O)(=O)NC3CCCCC3)c21
inactive: growth inhibition [1] -3.11% | growth inhibition [2] -25.8% | viability increase [3] 1.71% | viability [4] 88.5% | viability [5] 89.4% | inhibition [6] 0.275% | RAM network inhibition [7] 5.54%

COc1cccc(OCCn2c(C)c(/C=N/n3cnnc3)c3ccccc32)c1
inactive: growth inhibition [1] 4.55% | growth inhibition [2] 1.59% | viability increase [3] -2.88% | viability [4] 99.3% | viability [5] 87% | inhibition [6] 2.11% | RAM network inhibition [7] 7.39%

Cc1ccc(C2CC(c3ccccc3Cl)n3nc(N)nc3N2)cc1 (configuration not stated)
inactive: growth inhibition [1] 0.815% | growth inhibition [2] 6.86% | viability increase [3] 2.22% | viability [4] 99.7% | viability [5] 92.5% | inhibition [6] 1.88% | RAM network inhibition [7] 1.81%

COc1ccc(Cl)cc1N(CC(=O)Nc1ccc2c(c1)OCO2)S(C)(=O)=O
inactive: growth inhibition [1] -15.1% | growth inhibition [2] -11.7% | viability increase [3] -3.17% | viability [4] 92.6% | viability [5] 89.4% | inhibition [6] 0.79% | RAM network inhibition [7] 2.18%

COc1ccc(C(c2sc3nc(C)nn3c2O)N2CCC(O)CC2)cc1OC (configuration not stated)
inactive: growth inhibition [1] 4.24% | growth inhibition [2] 0.32% | viability increase [3] -0.06% | viability [4] 106% | viability [5] 100% | inhibition [6] 1.38% | RAM network inhibition [7] 5.56%

N#Cc1ccc(CSCC(=O)O)cc1
inactive: growth inhibition [1] -10.3% | growth inhibition [2] -2.01% | viability increase [3] 1.1% | viability [4] 97.4% | viability [5] 107% | inhibition [6] 2.8% | RAM network inhibition [7] 4.42%

Cc1ccc(OCCCN(C)C)c(Br)c1
inactive: growth inhibition [1] -0.99% | growth inhibition [2] -6.73% | viability increase [3] -1.22% | viability [4] 89.1% | viability [5] 87.7% | inhibition [6] 1.03% | RAM network inhibition [7] 2.05%

O=C(NC12CC3CC(CC(C3)C1)C2)c1cccnc1
inactive: growth inhibition [1] -3.12% | growth inhibition [2] 15.7% | viability increase [3] -0.51% | viability [4] 104% | viability [5] 97.7% | inhibition [6] 2.61% | RAM network inhibition [7] 3.7%

COc1ccc(N2C(=O)CCC(C(=O)NCc3ccccn3)C2c2ccc(OC)c(OC)c2)cc1 (configuration not stated)
inactive: growth inhibition [1] -3.9% | growth inhibition [2] 6.09% | viability increase [3] -1.53% | viability [4] 98.3% | viability [5] 100% | inhibition [6] 1.01% | RAM network inhibition [7] -0.31%

CCCc1ccc(Oc2cn[nH]c2-c2ccc(O)cc2O)cc1
inactive: growth inhibition [1] -16.3% | growth inhibition [2] -10.3% | viability increase [3] -3.5% | viability [4] 82.4% | viability [5] 78.7% | inhibition [6] 0.7% | RAM network inhibition [7] 2.88%

O=C(OCCN1C(=O)c2ccccc2C1=O)c1cccs1
inactive: growth inhibition [1] -5.91% | growth inhibition [2] -1.62% | viability increase [3] -1.54% | viability [4] 104% | viability [5] 100% | inhibition [6] 0.61% | RAM network inhibition [7] 2.97%

O=C(Cn1cc2c(n1)CCCCC2)Nc1ccc(F)cc1F
inactive: growth inhibition [1] -4.89% | growth inhibition [2] 4.12% | viability increase [3] 0.49% | viability [4] 104% | viability [5] 97% | inhibition [6] 0.55% | RAM network inhibition [7] 2.75%

CCN(CC)S(=O)(=O)c1ccc(NC2c3ccccc3C(=O)N2Cc2ccc3c(c2)OCO3)cc1 (configuration not stated)
inactive: growth inhibition [1] 1.96% | growth inhibition [2] -8.94% | viability increase [3] -2.84% | viability [4] 92.9% | viability [5] 93% | inhibition [6] -0.09% | RAM network inhibition [7] 5.92%

COc1ccc(-n2nnc3c(=O)n(CC(=O)OCc4ccccc4)cnc32)cc1
inactive: growth inhibition [1] 0.92% | growth inhibition [2] 1.45% | viability increase [3] -1.76% | viability [4] 98.7% | viability [5] 99.9% | inhibition [6] 1.19% | RAM network inhibition [7] 6.18%

Cn1c(C(=O)NCCN2CCN(Cc3ccccc3)CC2)cc2c(=O)n(C)c3ccccc3c21
inactive: growth inhibition [1] -0.4% | growth inhibition [2] 5.33% | viability increase [3] -6.61% | viability [4] 78.5% | viability [5] 79% | inhibition [6] -0.115% | RAM network inhibition [7] 2.19%

Cc1sc2nc(SCC(=O)N3CCOCC3)[nH]c(=O)c2c1C
inactive: growth inhibition [1] -1.58% | growth inhibition [2] -1.96% | viability increase [3] -1.93% | viability [4] 105% | viability [5] 92.2% | inhibition [6] 1.8% | RAM network inhibition [7] 2.17%

COc1ccc(NC(=O)CSc2nnc(-c3ccccn3)n2N)cc1
inactive: growth inhibition [1] -5.41% | growth inhibition [2] 13.7% | viability increase [3] -0.74% | viability [4] 101% | viability [5] 97.3% | inhibition [6] 0.535% | RAM network inhibition [7] 4.82%

O=C(Cc1n[nH]c(=O)c2ccccc12)NCc1ccccn1
inactive: growth inhibition [1] -3.9% | growth inhibition [2] -19.5% | viability increase [3] -0.08% | viability [4] 103% | viability [5] 99% | inhibition [6] 1.48% | RAM network inhibition [7] 2.08%

CCC(Sc1nncn1C)C(=O)Nc1nnc(-c2ccc(Cl)cc2)s1 (configuration not stated)
inactive: growth inhibition [1] 5.38% | growth inhibition [2] 32.9% | viability increase [3] -2.63% | viability [4] 94.1% | viability [5] 93.5% | inhibition [6] 0.955% | RAM network inhibition [7] 4.37%

Cc1cc(C)cc(NC(=O)CSc2nnc(-c3ccccc3)n2N)c1
inactive: growth inhibition [1] 5.25% | growth inhibition [2] 7.08% | viability increase [3] -3.11% | viability [4] 98.1% | viability [5] 97.1% | inhibition [6] 2.74% | RAM network inhibition [7] 4.66%

Cc1cccc(NS(=O)(=O)c2ccccc2)n1
inactive: growth inhibition [1] -4.51% | growth inhibition [2] 11.2% | viability increase [3] 2.49% | viability [4] 106% | viability [5] 104% | inhibition [6] 0.75% | RAM network inhibition [7] 0.26%

CC(C)n1c(CCC(=O)O)ccc1-c1ccccc1
inactive: growth inhibition [1] 3.21% | growth inhibition [2] 4.49% | viability increase [3] -0.71% | viability [4] 96% | viability [5] 101% | inhibition [6] 0.285% | RAM network inhibition [7] 1.3%

N#Cc1c(NC(=O)c2cc(C3CC3)on2)sc2c1CCC2
inactive: growth inhibition [1] -1.24% | growth inhibition [2] 5.11% | viability increase [3] -5.36% | viability [4] 38.9% | viability [5] 34.1% | inhibition [6] 3.44% | RAM network inhibition [7] -1.72%

CC(=O)Nc1ccc(NC(=O)c2ccco2)cc1
inactive: growth inhibition [1] -9.41% | growth inhibition [2] -14.5% | viability increase [3] -2.09% | viability [4] 94.1% | viability [5] 96.8% | inhibition [6] -0.19% | RAM network inhibition [7] 2.4%

O=C(c1c(Cl)nc2sccn12)N1CCCc2ccccc21
inactive: growth inhibition [1] -2.11% | growth inhibition [2] -6.31% | viability increase [3] -0.71% | viability [4] 100% | viability [5] 98.2% | inhibition [6] 2.37% | RAM network inhibition [7] 1.4%
